From publication PMC4180501 (Biochimica et biophysica acta, 2012)

Target: T1, GK-WT (Homo sapiens, UniProt P35557)
T1 sequence (P35557 1-465): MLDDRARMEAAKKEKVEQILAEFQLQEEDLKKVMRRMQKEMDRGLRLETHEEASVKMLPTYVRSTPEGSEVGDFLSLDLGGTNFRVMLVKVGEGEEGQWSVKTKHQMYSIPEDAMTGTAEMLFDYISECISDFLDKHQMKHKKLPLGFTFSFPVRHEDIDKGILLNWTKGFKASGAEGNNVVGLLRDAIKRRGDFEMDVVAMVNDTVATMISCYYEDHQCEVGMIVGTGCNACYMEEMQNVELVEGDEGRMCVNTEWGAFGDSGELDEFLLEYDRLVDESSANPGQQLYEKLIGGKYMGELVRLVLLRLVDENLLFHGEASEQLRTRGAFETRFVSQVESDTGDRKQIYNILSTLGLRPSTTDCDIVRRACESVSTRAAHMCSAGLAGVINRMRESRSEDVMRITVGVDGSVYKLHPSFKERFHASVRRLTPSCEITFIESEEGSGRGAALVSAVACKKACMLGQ
Assay: DSC thermal denaturation
Outline: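 Wild-type recombinant human GK was run by DSC at 0.3 mg/ml (6 µM) in 5 mM phosphate, 100 mM KCl, pH 7.3, in buffer or 20% glycerol, with glucose up to 300 mM. The scan was 0.25 degree/min against a protein-free reference. Tm was plotted against glucose and fit to a hyperbola for EC50. Unfolding rate constant used k=vCp/(Qt−Q) to derive activation energy.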

[1] = GK-WT in 20% glycerol, 300 mM D-glucose
[2] = GK-WT in buffer, 300 mM D-glucose
[3] = GK-WT, 20% glycerol, 7.5 mM D-glucose
[4] = GK-WT, 20% glycerol, 50 mM D-glucose
[5] = GK-WT, 20% glycerol, 100 mM D-glucose
[6] = GK-WT, 20% glycerol, 200 mM D-glucose
[7] = GK-WT, buffer, 7.5 mM D-glucose
[8] = GK-WT, buffer, 100 mM D-glucose
[9] = GK-WT, buffer, 200 mM D-glucose

- EC50 (EC50 of glucose dependency of heat capacity (Cp), 20% glycerol, hyperbolic fit): 35 mM
- Cp^m [1]: 222.2 kJ/mol/°C
- ΔH thermal denaturation [1]: 169 kcal/mol
- Tm (GK-WT in 20% glycerol, 300 mM D-glucose, DSC): 56.9 °C
- Cp^m [2]: 130.5 kJ/mol/°C
- ΔH thermal denaturation [2]: 135 kcal/mol
- Tm (GK-WT in buffer, 300 mM D-glucose, DSC): 52.2 °C
- Cp^m [3]: 148.1 kJ/mol/°C
- Ea thermal denaturation [3]: 175.3 kcal/mol
- Tm [3]: 52.6 °C
- Cp^m [4]: 186.2 kJ/mol/°C
- Ea thermal denaturation [4]: 190.1 kcal/mol
- Tm [4]: 54.8 °C
- Cp^m [5]: 196.2 kJ/mol/°C
- Ea thermal denaturation [5]: 193.6 kcal/mol
- Tm [5]: 55.5 °C
- Cp^m [6]: 212.5 kJ/mol/°C
- Ea thermal denaturation [6]: 190.1 kcal/mol
- Tm [6]: 56.3 °C
- Ea thermal denaturation (GK-WT, 20% glycerol, 300 mM D-glucose): 189.3 kcal/mol
- Cp^m [7]: 63.2 kJ/mol/°C
- Ea thermal denaturation [7]: 120 kcal/mol
- Tm [7]: 48.0 °C
- Cp^m (GK-WT, buffer, 25 mM D-glucose): 90.8 kJ/mol/°C
- Ea thermal denaturation (GK-WT, buffer, 25 mM D-glucose): 134.4 kcal/mol
- Tm (GK-WT, buffer, 25 mM D-glucose): 49.5 °C
- Cp^m (GK-WT, buffer, 50 mM D-glucose): 101.7 kJ/mol/°C
- Ea thermal denaturation (GK-WT, buffer, 50 mM D-glucose): 137.5 kcal/mol
- Tm (GK-WT, buffer, 50 mM D-glucose): 50.0 °C
- Cp^m [8]: 109.6 kJ/mol/°C
- Ea thermal denaturation [8]: 136 kcal/mol
- Tm [8]: 50.9 °C
- Cp^m [9]: 128.4 kJ/mol/°C
- Ea thermal denaturation [9]: 140.3 kcal/mol
- Tm [9]: 52.2 °C
- Ea thermal denaturation (GK-WT, buffer, 300 mM D-glucose): 137 kcal/mol
SMILES: OC[C@H]1OC(O)[C@H](O)[C@@H](O)[C@@H]1O (stereo partly drawn) [D-glucose]
